According to ChEMBL document CHEMBL1145020, “Synthesis and structure-activity relationships of 6,7-disubstituted 4-anilinoquinoline-3-carbonitriles. The design of an orally active, irreversible inhibitor of the tyrosine kinase activity of the epidermal growth factor receptor (EGFR) and the human epidermal growth factor receptor-2 (HER-2)” (J Med Chem, 2003):

Key:
[1] = target: Receptor tyrosine-protein kinase erbB-2 (Homo sapiens, UniProt P04626); experiment: Concentration required to inhibit autophosphorylation of cytoplasmic domain of human epidermal growth factor receptor-2
SW-620 = experiment: Concentration required to inhibit growth of human carcinoma colon (SW620) cell line; assay type: functional, cell-based
[2] = Concentration required to inhibit growth of human carcinoma breast (SKBR3) cell line; assay type: functional; conditions: SK-BR-3
Method in brief: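 Cell growth inhibition measured from dose–response curves at five concentrations. […] Reported values average at least two determinations.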

A-431 = experiment: Concentration required to inhibit growth of human carcinoma epidermoid (A431) cell line; assay type: functional, cell-based
[3] = target: Epidermal growth factor receptor (Homo sapiens, UniProt P00533)
Chain of Epidermal growth factor receptor (P00533 whole entry): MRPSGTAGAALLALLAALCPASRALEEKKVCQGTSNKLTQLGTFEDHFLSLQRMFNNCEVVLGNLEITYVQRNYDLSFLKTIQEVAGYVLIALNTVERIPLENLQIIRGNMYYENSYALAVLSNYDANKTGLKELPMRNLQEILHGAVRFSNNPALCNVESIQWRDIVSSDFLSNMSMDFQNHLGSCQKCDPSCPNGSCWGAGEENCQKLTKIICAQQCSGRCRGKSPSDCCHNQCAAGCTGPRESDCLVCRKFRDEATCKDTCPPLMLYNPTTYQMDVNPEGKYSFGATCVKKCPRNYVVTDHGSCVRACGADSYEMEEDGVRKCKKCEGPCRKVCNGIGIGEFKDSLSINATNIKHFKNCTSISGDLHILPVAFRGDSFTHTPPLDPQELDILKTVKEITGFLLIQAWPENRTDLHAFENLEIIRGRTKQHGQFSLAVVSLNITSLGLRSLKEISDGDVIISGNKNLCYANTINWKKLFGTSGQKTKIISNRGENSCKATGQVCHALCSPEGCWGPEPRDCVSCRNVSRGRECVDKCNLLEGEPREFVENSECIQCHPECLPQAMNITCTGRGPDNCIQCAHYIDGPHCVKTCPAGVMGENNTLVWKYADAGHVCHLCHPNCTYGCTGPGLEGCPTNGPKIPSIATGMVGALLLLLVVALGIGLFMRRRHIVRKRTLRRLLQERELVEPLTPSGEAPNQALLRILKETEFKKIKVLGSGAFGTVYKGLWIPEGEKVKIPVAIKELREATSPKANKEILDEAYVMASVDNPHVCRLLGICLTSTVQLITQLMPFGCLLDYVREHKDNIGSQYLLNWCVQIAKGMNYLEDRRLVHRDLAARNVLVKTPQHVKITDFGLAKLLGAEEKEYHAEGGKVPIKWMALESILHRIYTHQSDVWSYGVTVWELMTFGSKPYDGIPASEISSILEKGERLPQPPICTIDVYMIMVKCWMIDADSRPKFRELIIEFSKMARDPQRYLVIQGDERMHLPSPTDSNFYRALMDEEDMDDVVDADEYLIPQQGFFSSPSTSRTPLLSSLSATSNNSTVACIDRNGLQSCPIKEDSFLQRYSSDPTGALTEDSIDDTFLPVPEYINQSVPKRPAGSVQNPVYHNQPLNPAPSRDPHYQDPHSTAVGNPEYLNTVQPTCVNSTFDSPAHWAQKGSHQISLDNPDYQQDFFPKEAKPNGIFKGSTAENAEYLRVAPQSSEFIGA

Chain of Receptor tyrosine-protein kinase erbB-2 (P04626 whole entry, the tested form may be a part): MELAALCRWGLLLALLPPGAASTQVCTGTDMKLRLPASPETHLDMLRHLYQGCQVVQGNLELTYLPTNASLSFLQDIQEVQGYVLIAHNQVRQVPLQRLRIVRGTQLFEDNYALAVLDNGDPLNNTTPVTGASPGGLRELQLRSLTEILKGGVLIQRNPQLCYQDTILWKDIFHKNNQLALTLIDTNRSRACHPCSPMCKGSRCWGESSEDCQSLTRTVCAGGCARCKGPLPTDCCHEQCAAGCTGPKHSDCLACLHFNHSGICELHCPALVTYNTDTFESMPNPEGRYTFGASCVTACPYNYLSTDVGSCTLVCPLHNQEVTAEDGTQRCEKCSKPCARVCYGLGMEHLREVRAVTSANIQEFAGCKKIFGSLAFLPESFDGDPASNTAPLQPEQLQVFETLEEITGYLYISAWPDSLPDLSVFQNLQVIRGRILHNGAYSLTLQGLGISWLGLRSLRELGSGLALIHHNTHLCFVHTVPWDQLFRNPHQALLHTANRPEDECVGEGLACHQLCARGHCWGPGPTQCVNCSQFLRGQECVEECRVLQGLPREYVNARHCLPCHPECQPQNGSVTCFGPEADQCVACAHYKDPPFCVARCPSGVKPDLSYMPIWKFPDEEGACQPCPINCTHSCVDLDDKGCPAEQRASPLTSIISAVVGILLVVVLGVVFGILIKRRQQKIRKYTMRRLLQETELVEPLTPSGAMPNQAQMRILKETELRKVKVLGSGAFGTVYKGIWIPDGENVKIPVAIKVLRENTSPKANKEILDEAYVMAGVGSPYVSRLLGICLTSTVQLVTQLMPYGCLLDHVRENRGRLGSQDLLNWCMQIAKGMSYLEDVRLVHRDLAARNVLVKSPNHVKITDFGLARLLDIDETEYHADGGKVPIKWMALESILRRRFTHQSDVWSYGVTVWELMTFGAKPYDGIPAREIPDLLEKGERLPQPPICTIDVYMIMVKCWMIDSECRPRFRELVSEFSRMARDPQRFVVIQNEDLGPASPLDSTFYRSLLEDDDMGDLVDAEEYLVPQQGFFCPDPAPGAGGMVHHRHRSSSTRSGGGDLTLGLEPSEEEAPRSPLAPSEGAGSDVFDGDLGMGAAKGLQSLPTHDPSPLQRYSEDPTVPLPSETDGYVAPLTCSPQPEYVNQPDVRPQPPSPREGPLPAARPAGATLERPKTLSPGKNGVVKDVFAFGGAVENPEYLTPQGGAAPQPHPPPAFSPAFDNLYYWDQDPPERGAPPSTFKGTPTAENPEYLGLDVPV

C=C(CN1CCOCC1)C(=O)Nc1ccc2ncc(C#N)c(Nc3ccc(F)c(Cl)c3)c2c1
IC50 [1]: 4390 nM
IC50 (SW-620): 490 nM
IC50 [2]: 220 nM

N#Cc1cnc2ccc(NC(=O)/C=C/CN3CCOCC3)cc2c1Nc1ccc(F)c(Cl)c1
IC50 [1]: 8740 nM
IC50 (SW-620): 6330 nM
IC50 [2]: 220 nM

CCOc1cc2ncc(C#N)c(Nc3cccc(Br)c3)c2cc1NC(=O)/C=C/CN1CCOCC1
IC50 [1]: 34000 nM
IC50 (SW-620): 2880 nM
IC50 [2]: 70 nM

CN(C)C/C=C/C(=O)Nc1cc2c(Nc3ccc(F)c(Cl)c3)c(C#N)cnc2cc1OC(F)(F)F
IC50 [1]: 4130 nM
IC50 (SW-620): 1460 nM
IC50 [2]: 300 nM

COc1cc(NC(=O)/C=C/CN2CCOCC2)cc2c(Nc3cccc(Br)c3)c(C#N)cnc12
IC50 [1]: 23600 nM
IC50 (SW-620): 9570 nM
IC50 [2]: 2660 nM

COc1cc(NC(=O)/C=C/CN(C)C)cc2c(Nc3cccc(Br)c3)c(C#N)cnc12
IC50 (A-431): 2520 nM
IC50 [1]: 9350 nM
IC50 (SW-620): 8970 nM
IC50 [2]: 2520 nM
IC50 [3]: 2880 nM

CN(C)C/C=C/C(=O)Nc1ccc2ncc(C#N)c(Nc3cccc(Br)c3)c2c1
IC50 (A-431): 450 nM
IC50 [1]: 4160 nM
IC50 (SW-620): 5480 nM
IC50 [2]: 180 nM
IC50 [3]: 310 nM

C/C=C/C(=O)Nc1cc2c(Nc3ccc(F)c(Cl)c3)c(C#N)cnc2cc1OCC
IC50 [1]: 21500 nM
IC50 [2]: 170 nM

CC#CC(=O)Nc1cc2c(Nc3cccc(Br)c3)c(C#N)cnc2cc1OC
IC50 (A-431): 5120 nM
IC50 [1]: 2120 nM
IC50 (SW-620): 7580 nM
IC50 [2]: 8360 nM
IC50 [3]: 910 nM

COCC#CC(=O)Nc1ccc2ncc(C#N)c(Nc3cccc(Br)c3)c2c1
IC50 (A-431): 280 nM
IC50 [1]: 300 nM
IC50 (SW-620): 520 nM
IC50 [2]: 350 nM
IC50 [3]: 960 nM

CCOc1cc2ncc(C#N)c(Nc3cccc(Br)c3)c2cc1NC(=O)/C=C/CN(C)C
IC50 [1]: 2970 nM
IC50 (SW-620): 1150 nM
IC50 [2]: 30 nM

COc1cc2ncc(C#N)c(Nc3cccc(Br)c3)c2cc1NC(=O)/C=C/CN1CCOCC1
IC50 [1]: 34100 nM
IC50 (SW-620): 5380 nM
IC50 [2]: 120 nM

CCN(CC)C(C)/C=C/C(=O)Nc1cc2c(Nc3ccc(F)c(Cl)c3)c(C#N)cnc2cc1OC (stereo not drawn)
IC50 [1]: 9580 nM
IC50 (SW-620): 880 nM
IC50 [2]: 310 nM

COc1cc2ncc(C#N)c(Nc3cccc(Br)c3)c2cc1NC(=O)/C=C/CN(C)C
IC50 (A-431): 140 nM
IC50 [1]: 5660 nM
IC50 (SW-620): 1170 nM
IC50 [2]: 30 nM
IC50 [3]: 790 nM

CCOc1cc2ncc(C#N)c(Nc3ccc(F)c(Cl)c3)c2cc1NC(=O)/C=C/CN(C)C [PELITINIB]
IC50 [2]: 10 nM

COc1cc2ncc(C#N)c(Nc3ccc(F)c(Cl)c3)c2cc1NC(=O)/C=C/CN1CCOCC1
IC50 [1]: 31400 nM
IC50 (SW-620): 6670 nM
IC50 [2]: 110 nM

CC#CC(=O)Nc1ccc2ncc(C#N)c(Nc3cccc(Br)c3)c2c1
IC50 (A-431): 5030 nM
IC50 [1]: 3870 nM
IC50 (SW-620): 12300 nM
IC50 [2]: 5500 nM
IC50 [3]: 940 nM

COCC#CC(=O)Nc1cc2c(Nc3cccc(Br)c3)c(C#N)cnc2cc1OC
IC50 (A-431): 730 nM
IC50 [1]: 380 nM
IC50 (SW-620): 1770 nM
IC50 [2]: 290 nM
IC50 [3]: 790 nM

COCCOCC#CC(=O)Nc1ccc2ncc(C#N)c(Nc3cccc(Br)c3)c2c1
IC50 (A-431): 270 nM
IC50 [1]: 450 nM
IC50 (SW-620): 340 nM
IC50 [2]: 390 nM
IC50 [3]: 930 nM

C/C=C/C(=O)Nc1ccc2ncc(C#N)c(Nc3cccc(Br)c3)c2c1
IC50 (A-431): 4400 nM
IC50 (SW-620): 12300 nM
IC50 [2]: 10100 nM

CC(C)N(CC#CC(=O)Nc1ccc2ncc(C#N)c(Nc3cccc(Br)c3)c2c1)C(C)C
IC50 (A-431): 140 nM
IC50 [1]: 320 nM
IC50 (SW-620): 250 nM
IC50 [2]: 40 nM

CCCN(CC#CC(=O)Nc1ccc2ncc(C#N)c(Nc3cccc(Br)c3)c2c1)CCC
IC50 (A-431): 240 nM
IC50 [1]: 370 nM
IC50 (SW-620): 400 nM
IC50 [2]: 80 nM
IC50 [3]: 130 nM

COc1cc2ncc(C#N)c(Nc3ccc(F)c(Cl)c3)c2cc1NC(=O)/C=C/C(C)N1CCOCC1 (stereo not drawn)
IC50 [1]: 34000 nM
IC50 (SW-620): 4940 nM
IC50 [2]: 200 nM

COC[C@@H]1CCCN1CC#CC(=O)Nc1ccc2ncc(C#N)c(Nc3cccc(Br)c3)c2c1
IC50 (A-431): 1200 nM
IC50 [1]: 1220 nM
IC50 (SW-620): 4140 nM
IC50 [2]: 540 nM
IC50 [3]: 150 nM

C=CC(=O)Nc1cc2c(Nc3cccc(Br)c3)c(C#N)cnc2cc1OC
IC50 (A-431): 310 nM
IC50 [1]: 4680 nM
IC50 (SW-620): 1880 nM
IC50 [2]: 120 nM

C=CC(=O)Nc1ccc2ncc(C#N)c(Nc3cccc(Br)c3)c2c1
IC50 (A-431): 360 nM
IC50 [1]: 1630 nM
IC50 (SW-620): 3380 nM
IC50 [2]: 440 nM
IC50 [3]: 590 nM

N#Cc1cnc2ccc(NC(=O)C#CCN3CCSCC3)cc2c1Nc1cccc(Br)c1
IC50 (A-431): 100 nM
IC50 [1]: 1040 nM
IC50 (SW-620): 350 nM
IC50 [2]: 70 nM
IC50 [3]: 550 nM

CN(C)C/C=C/C(=O)Nc1ccc2ncc(C#N)c(Nc3ccc(F)c(Cl)c3)c2c1
IC50 (A-431): 150 nM
IC50 [1]: 1950 nM
IC50 (SW-620): 880 nM
IC50 [2]: 50 nM
IC50 [3]: 650 nM

COc1cc2ncc(C#N)c(Nc3cccc(Br)c3)c2cc1NC(=O)C#CCN(C)C
IC50 (A-431): 110 nM
IC50 [1]: 180 nM
IC50 (SW-620): 300 nM
IC50 [2]: 120 nM
IC50 [3]: 90 nM

COc1cc2ncc(C#N)c(Nc3ccc(F)c(Cl)c3)c2cc1NC(=O)/C=C/CN(C)C
IC50 [1]: 4490 nM
IC50 (SW-620): 910 nM
IC50 [2]: 40 nM

C=C(CN(C)C)C(=O)Nc1cc2c(Nc3ccc(F)c(Cl)c3)c(C#N)cnc2cc1OCC
IC50 (A-431): 180 nM
IC50 [1]: 1210 nM
IC50 (SW-620): 320 nM
IC50 [2]: 90 nM
IC50 [3]: 560 nM

CCN(CC)C/C=C/C(=O)Nc1cc2c(Nc3ccc(F)c(Cl)c3)c(C#N)cnc2cc1OC
IC50 [1]: 7800 nM
IC50 (SW-620): 660 nM
IC50 [2]: 50 nM

COc1cc2ncc(C#N)c(Nc3ccc(F)c(Cl)c3)c2cc1NC(=O)/C=C/C(C)N(C)C (stereo not drawn)
IC50 [1]: 11800 nM
IC50 (SW-620): 1130 nM
IC50 [2]: 190 nM
